Reference: ChEMBL document CHEMBL1123956, “Nitrosoureido nucleosides as potential inhibitors of nucleotide biosynthesis” (J Med Chem, 1988)
Values joined by “and” are separate entries in the source; they are usually repeats but may differ in a detail not shown here. Equal entries are not always repeated.

Assays:
[1] = (§1) Half life was measured at pH 7; assay type: ADME
How it was run: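 Stability in pH 7 buffer, with decomposition followed by HPLC and the half-life taken from it.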

L1210 [2] = test: percent synthesis of DNA in L1210 cells when incubated with the compound for 18 h using […] as radioligand at 25 uM conc.; assay type: functional, Mus musculus
How it was run: (§2)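 DNA synthesis in L1210 suspension cultures preincubated with agent for 30 min or 18 h. [3H]dThd was then added to the medium, and incorporation into DNA was sampled at 1-h intervals over 4 h. Values are for the 4-h labelling period, as % of untreated control.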

L1210 [3] = test: Size distribution of cells at 25 uM conc.; assay type: functional, Mus musculus
How it was run: (§3)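 L1210 suspension cultures with agent for 30 min or 18 h, then a 4-h labelling period. Size distribution was measured on a Model ZH Coulter Counter. The value is the instrument setting at the peak of cell size; higher settings mean larger cells.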

L1210 [4] = test: percent synthesis of RNA in L1210 cells when incubated with compound for 18 hr using […] as radioligand at 25 uM conc.; assay type: functional, Mus musculus
How it was run: (§4)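 RNA synthesis in L1210 suspension cultures preincubated with agent for 30 min or 18 h. [5-3H]Urd was then added, and incorporation into RNA was sampled hourly over 4 h. Values are 4-h incorporation as % of untreated control.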

L1210 [5] = test: percent synthesis of protein in L1210 cells when incubated with the compound for 18 h uusing [3H]L-Leu as radioligand at 50 uM conc.; assay type: functional, Mus musculus
How it was run: (§5)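 Protein synthesis in L1210 suspension cultures preincubated with agent for 30 min or 18 h. [4,5-3H]-L-leucine was then added, and incorporation into protein was sampled hourly over 4 h. Values are 4-h incorporation as % of untreated control.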

L1210 [6] = test: percent synthesis of RNA in L1210 cells when incubated with compound for 30 min using […] as radioligand at 100 uM conc.; assay type: functional, Mus musculus; how it was run: as §4
L1210 [7] = test: Size distribution of cells at 100 uM conc.; assay type: functional, Mus musculus; how it was run: as §3
L1210 [8] = test: percent synthesis of DNA in L1210 cells when incubated with the compound for 30 min using […] as radioligand at 50 uM conc.; assay type: functional, Mus musculus; how it was run: as §2
L1210 [9] = test: percent synthesis of RNA in L1210 cells when incubated with compound for 18 hr using […] as radioligand at 50 uM conc.; assay type: functional, Mus musculus; how it was run: as §4
L1210 [10] = test: Number of cells present measured with the Coulter counter at 50 uM conc.; assay type: functional, Mus musculus
How it was run: (§6)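 L1210 suspension cultures with agent for 30 min or 18 h, then a further 4 h with radiolabelled precursor. Cells were counted by Coulter counter and expressed as R, the count relative to the initial cell number (R = 1.0). R < 1.0 means a fall below the starting number; R > 1.0 means proliferation.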

L1210 [11] = test: percent synthesis of protein in L1210 cells when incubated with the compound for 30 min using [3H]L-Leu as radioligand at 50 uM conc.; assay type: functional, Mus musculus; how it was run: as §5
L1210 [12] = test: percent synthesis of RNA in L1210 cells when incubated with compound for 30 min using [3H]dThd as radioligand at 50 uM conc.; assay type: functional, Mus musculus; settings: in the assay text read “[5-3H]Urd” for “[3H]dThd”; how it was run: as §4
L1210 [13] = test: percent synthesis of DNA in L1210 cells when incubated with the compound for 30 min using […] as radioligand at 100 uM conc.; assay type: functional, Mus musculus; how it was run: as §2
L1210 [14] = test: Number of cells present measured with the Coulter counter at 25 uM conc.; assay type: functional, Mus musculus; how it was run: as §6
L1210 [15] = test: Size distribution of cells at 50 uM conc.; assay type: functional, Mus musculus; how it was run: as §3
L1210 [16] = test: percent synthesis of DNA in L1210 cells when incubated with the compound for 18 h using […] as radioligand at 50 uM conc.; assay type: functional, Mus musculus; how it was run: as §2
L1210 [17] = test: Number of cells present measured with the Coulter counter at 100 uM conc.; assay type: functional, Mus musculus; how it was run: as §6
Mus musculus [18] = test: Percent increase in life span of p388 leukemia induced mice was determined at a dose of 200 mg/kg upon ip administration on days 1-5; assay type: functional; settings: route intraperitoneal
How it was run: (§7)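 Mice implanted with 10⁶ P388 leukemia cells were dosed intraperitoneally once daily on days 1-5 after implant. Activity is expressed as % increase in life span, and 30-day survivors were recorded.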

[19] = as §1; assay type: ADME; remark: listed apart in the source
How it was run: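 Stability in pH 7 buffer, followed by HPLC; reported as half-life. The method is taken from an earlier paper.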

L1210 [20] = test: Inhibition of proliferation of L1210 cells; assay type: functional, cell-based; settings: Mus musculus, read-out: I50
How it was run: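 L1210 cells in suspension culture with drug for 48 h. I50 was the concentration giving 50% inhibition of proliferation relative to controls.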

HEp-2 = test: Inhibition of colony formation of H.Ep-2 cells; assay type: functional, cell-based; settings: Homo sapiens, read-out: I50
How it was run: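 H.Ep.-2 cells exposed to drug over a 12-day period. Colony formation was scored against untreated controls, and I50 was taken as the concentration giving 50% inhibition.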

Mus musculus [21] = test: Percent increase in life span of p388 leukemia induced mice was determined at a dose of 100 mg/kg upon ip administration on days 1-5; assay type: functional; settings: route intraperitoneal; how it was run: as §7

For `O=NN(C(=O)NC1CCCCC1)C1CCCCC1`, which T1/2 [1] is on record?
Its T1/2 is 0.875 h.

With `O=NN(CCCl)C(=O)NC1CCCCC1` [LOMUSTINE] as the compound, how does the Control (L1210 [2]) read?
Its Control is 88% and 139%.

And the Cell size (L1210 [3])?
Its Cell size is 67.5 and 90.

And the Control (L1210 [4])?
The Control was 106% and 282%.

And the Control (L1210 [5])?
Its Control is 584%.

And the Control (L1210 [6])?
Its Control is 101% and 246%.

What about the Cell size (L1210 [7]) of the same compound?
Its Cell size is 65 and 85.

And the Control (L1210 [8])?
Its Control is 75%.

And the Control (L1210 [9])?
Its Control is 393%.

What about the Cell no (L1210 [10]) of the same compound?
Its Cell no is 1 and 0.53.

What about the Control (L1210 [11]) of the same compound?
Its Control is 79%.

What about the Control (L1210 [12]) of the same compound?
Its Control is 121%.

And the Control (L1210 [13])?
The Control was 46% and 131%.

What about the Cell no (L1210 [14]) of the same compound?
Its Cell no is 1.02 and 0.48.

What about the Cell size (L1210 [15]) of the same compound?
Its Cell size is 62.5 and 90.

What about the Control (L1210 [16]) of the same compound?
Its Control is 143%.

And the Cell no (L1210 [17])?
The Cell no was 1 and 0.42.

For `Cc1cn(C2CC(O)C(C(=O)Nc3ccc(NC(=O)N(C)N=O)cc3)O2)c(=O)[nH]c1=O` (centres undefined), which ILS at 200 mg/kg (Mus musculus [18]) is on record?
Its ILS at 200 mg/kg is 79%.

And the half-life [19]?
The half-life was 0.4 h.

What about the IC50 (L1210 [20]) of the same compound?
Its IC50 is greater than 90 µM.

What about the IC50 (HEp-2) of the same compound?
Its IC50 is 46 µM.

Which ILS at 200 mg/kg (Mus musculus [18]) does the source give for `CCN(N=O)C(=O)NCC1OC(n2cc(C)c(=O)[nH]c2=O)CC1O` (centres undefined) here?
The ILS at 200 mg/kg was 0%.

What about the half-life [19] of the same compound?
The half-life was 19 h.

And the IC50 (L1210 [20])?
Its IC50 is greater than 87 µM.

And the IC50 (HEp-2)?
The IC50 was greater than 87 µM.

For `CN(N=O)C(=O)Nc1ccc(NC(=O)C2OC(n3ccc(=O)[nH]c3=O)C(O)C2O)cc1` (centres undefined), which ILS at 100 mg/kg (Mus musculus [21]) is on record?
Its ILS at 100 mg/kg is 56%.

And the half-life [19]?
Its half-life is 2 h.

And the IC50 (L1210 [20])?
The IC50 was greater than 90 µM.

What about the IC50 (HEp-2) of the same compound?
The IC50 was 33 µM.
